# Hits are enriched below; roughly 2.6% of the tested compounds scored in any of these assays.
# UCH37 inh: human UCH37 deubiquitinating enzyme inhibition; inhibition, % (test concentration not listed); purified proteasome/UCH37, Ub-AMC cleavage fluorescence; hit rate 0.33% among 330,000;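 active = mean inhibition over replicate wells above about 20%, limit read from the data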;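 note: 0% = compound-free wells with enzyme and 100% = wells lacking proteasome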
#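 system = Proteasome-associated human UCH37 deubiquitinase | amount = 0.15 nM proteasome as dispensed | medium = pH 7.4 Tris-HCl (50 mM) with ovalbumin, ATP-MgCl2, DTT | incubation = 30 min preincubation with enzyme, 25 min cleavage at room temperature | detection = AMC fluorescence 355/460 nm | read-out basis = percent inhibition | controls = no-proteasome and no-compound wells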
# SIRT5 inh: inhibitors of human sirtuin-5 desuccinylase | inhibition, % at 15 µM | hit rate 1.1% among 330,000 | Q9NXA8 | Purified SirT5, succinyl-peptide AMC, trypsin-coupled fluorescence; in the data active = inhibition above about 15%
# Target sequence (Q9NXA8 whole entry, looked up): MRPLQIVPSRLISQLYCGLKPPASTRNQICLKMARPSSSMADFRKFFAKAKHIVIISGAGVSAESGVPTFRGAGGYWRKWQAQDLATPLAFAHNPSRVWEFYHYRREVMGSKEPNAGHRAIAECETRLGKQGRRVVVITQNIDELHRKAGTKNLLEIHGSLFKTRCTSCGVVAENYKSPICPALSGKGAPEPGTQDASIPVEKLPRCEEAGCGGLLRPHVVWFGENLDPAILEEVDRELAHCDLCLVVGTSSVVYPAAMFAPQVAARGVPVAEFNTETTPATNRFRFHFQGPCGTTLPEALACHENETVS
# Casp6 inh: inhibitors of human caspase-6. hit rate 0.53% among 350,000. P55212. inhibition, % at 12.5 µM. AID 686996. purified caspase-6, Z-VEID-R110 cleavage fluorescence;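 active = mean inhibition across replicates at least about 35%, with every replicate also reaching that limit, limit read from the data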;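 note: 0% = median of neutral control wells and 100% = no fluorescence left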
# NSD2 inh: NSD2 (human) methyltransferase inhibition; O96028; NSD2 peptide methylation, AlphaScreen, 120 min; inhibition, % at 12.5 µM; hit rate 0.54% among 310,000; AID 743445; in the data active = inhibition above about 50%
# FGF22 binding: binders of recombinant human FGF22 by thermal shift; SYPRO orange fluorescence; percent of sucrose octasulfate shift, DMSO zero; activity (Tm shift, normalised), % at 9.99 µM; hit rate 1.5% among 340,000; AID 651658;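 active = mean Tm shift, scaled 0 neutral to 100 positive control, at about 1.3% or above, every replicate too, limit read from the data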
# Target sequence (Q9HCT0 whole entry, looked up): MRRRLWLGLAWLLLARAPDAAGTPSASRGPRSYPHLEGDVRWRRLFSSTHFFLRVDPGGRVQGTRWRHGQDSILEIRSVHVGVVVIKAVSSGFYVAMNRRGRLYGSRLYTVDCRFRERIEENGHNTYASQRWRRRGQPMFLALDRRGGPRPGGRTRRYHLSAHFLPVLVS
# The depositor's hits bear a star; i = inactive; . = no result shown.
SMILES,UCH37 inh,SIRT5 inh,Casp6 inh,NSD2 inh,FGF22 binding
COc1ccc(S(=O)(=O)Nc2ccc3c(c2)CC(=O)N([C@@H](C)CO)C[C@@H](C)[C@@H](CN(C)Cc2ccc(Oc4ccccc4)cc2)O3)cc1,.,14.4,.,.,0.0
Clc1ccc2c(NN=Cc3cccnc3)ccnc2c1,-7.6,.,.,.,.
COc1ccc(NC2CC(=O)N(c3cc([N+](=O)[O-])ccc3C)C2=O)cc1 (configuration not stated),5.3,0.9,-1.4,-4.8,43.2*
CN(C)/C=C1\Oc2ccc3ccccc3c2C1=O,-65.2,111.8*,8.7,10.7,-0.4
Cc1ccc(C=NN2CCN(Cc3ccc(Cl)cc3)CC2)o1,-0.4,.,.,.,.
O=C(C[C@@H]1C=C[C@H](NC(=O)c2ccc3c(c2)OCO3)[C@H](CO)O1)NCc1ccc(F)cc1,.,-2.6,1.0,.,0.0
CCOC(=O)c1c(C)nc(C)c(C(=O)OCC)c1-c1ccc(OC)cc1,0.9,25.6*,-2.0,-1.9,0.4
COc1ccc(NS(=O)(=O)c2cc(NC(=O)c3cc(=O)c4ccccc4o3)ccc2OC)cc1,2.6,-3.0,0.6,1.0,43.4*
CCCCc1c(-c2ccccc2F)ncn1CCc1ccccc1OC,.,27.9*,2.0,.,-0.2
C[C@@H]1CN([C@@H](C)CO)C(=O)c2cc(-c3cccnc3)cnc2O[C@@H]1CN(C)C,.,-3.7,1.9,.,-0.4
CCCOc1ccc(/C=C/c2[nH]c(=O)[nH]c(=O)c2[N+](=O)[O-])cc1OCC,11.5,-4.7,0.2,2.2,0.5
CCC(C)C(NC(=O)OC(C)(C)C)C(=O)NC(C)C(N)=O (configuration not stated),2.9,-0.3,0.5,-1.9,42.9*
Cc1cc(C)n(C(=O)CNC(=O)c2cccs2)n1,4.2,23.3*,3.1,-3.3,.
Cn1c(CN2CCCC2)c(C#N)c2ccccc21,0.8,-5.0,-4.2,-0.9,43.2*
O=C1C(Cl)=C(NCCCO)C(=O)c2ccccc21,18.7,.,.,19.9,.
Cc1ccccc1-c1ccc([C@H]2[C@@H](CO)N3CCCCN(C(=O)Nc4ccccc4)C[C@@H]23)cc1,.,1.3,0.2,.,-0.3
CC1CCCCC1NC(=O)c1cc2c(=O)n3ccccc3nc2n1C (configuration not stated),i,-74.1,3.5,-8.2,-0.1
O=C(COc1cccc(Br)c1)N/N=C/C(=O)c1ccccc1,.,-3.7,-0.4,1.0,42.9*
O=C(NCC[C@@H]1CC[C@H](NC(=O)C2CCCC2)[C@H](CO)O1)Nc1ccc(Cl)cc1,.,-2.6,0.9,.,0.3
Cc1ccc(S(=O)(=O)Nc2ccc3c(c2)C(=O)N([C@@H](C)CO)C[C@@H](C)[C@@H](CN(C)S(=O)(=O)c2ccccc2)OCCCC[C@H](C)O3)cc1,.,0.4,-1.9,.,-0.5
CC(=O)NN1C(=O)/C(=C/c2ccc(Br)o2)SC1=S,7.9,.,.,30.7,.
COCCN(C(=O)CCc1nnc(CCc2c[nH]c3ccccc23)o1)C(C)C,4.0,-3.2,1.8,-1.9,43.7*
NCCNc1ccc2nnnn2n1,-1.2,-1.5,-1.2,-5.3,43.3*
CC(=O)Nc1cccc(NC(=O)Nc2ccc(C)c(Cl)c2)c1,2.7,-4.6,1.2,-0.9,42.6
COc1ccc([Si](C)(C)[C@H]2[C@H](CCO)O[C@@]3(C(=O)N(Cc4ccc(NC(C)=O)cc4)c4ccccc43)[C@@H]2C)cc1,.,21.2*,0.6,.,-0.4
SMILES,UCH37 inh,SIRT5 inh,Casp6 inh,NSD2 inh,FGF22 binding
O=S(=O)(c1ccc(F)cc1)N1CCCCN2[C@H](C1)[C@H](c1ccc(-c3ccccc3F)cc1)[C@@H]2CO,.,16.9*,-0.9,.,0.2
Cc1cc(C=O)c(C)n1-c1ccc(N2CCCCC2)c([N+](=O)[O-])c1,-1.7,.,.,64.7*,.
COc1ccc([Si](C)(C)[C@H]2[C@H](CCO)O[C@@]3(C(=O)N(Cc4ccccc4)c4ccc(N5CCCCC5=O)cc43)[C@@H]2C)cc1,.,3.8,-1.2,.,0.0
C[C@@H]1CN([C@H](C)CO)S(=O)(=O)c2ccc(C#CC3CCCC3)cc2O[C@H]1CN(C)C,.,101.4*,2.3,.,-0.4
CN(C)CC#Cc1ccc([C@@H]2[C@@H](CO)N3C(=O)CN(C(=O)c4cccc(F)c4)C[C@@H]23)cc1,.,21.7*,2.2,.,.
COc1ccc(Sc2nnc(-c3ccccc3)cc2C#N)cc1,0.6,.,.,-1.7,.
O=C(NCCc1ccccc1)[C@@H]1[C@@H](CO)[C@@H]2Cn3c(cccc3=O)[C@@H]2N1Cc1ccccc1,.,0.2,-0.4,.,0.3
Cc1cccc(OCC(=O)NCC(=O)N/N=C/c2ccccc2)c1,.,-7.9,-3.3,3.2,42.9*
CC[n+]1ccccc1/C=C/c1ccc(N(C)C)cc1,20.8*,.,-10.5,11.2,0.0
CN1CCN(C(=O)C2=C[C@@H](c3coc4ccccc4c3=O)C[C@@H](OCc3ccc(CO)cc3)O2)CC1,-5.7,-0.2,-1.9,.,-0.3
Cc1oc(N=Cc2ccc(Cl)cc2Cl)c(C#N)c1C,-1.8,.,.,.,.
COC(=O)c1cn(NC(=O)Cn2nc([N+](=O)[O-])c(Br)c2C)c(=O)c2ccccc12,1.6,4.7,-4.5,-5.1,43.3*
CC(C)(C)NC(=O)CSc1nc2cccnc2n1C1CCCCC1,-1.7,20.0*,-1.7,0.3,0.1
CC(=O)c1ccc(NC(=O)[C@@H]2CCCN2C(=O)OC(C)(C)C)cc1,3.7,-2.7,56.2*,-5.3,0.0
CC1(C(=O)NS(=O)(=O)c2ccccc2Cl)CCN1C(=O)Cc1cccc2ccccc12 (configuration not stated),.,30.0*,2.5,-2.4,0.3

# Source: PubChem
